ChEMBL document CHEMBL1148401, “Synthesis and structure-activity relationships of novel arylpiperazines as potent and selective agonists of the melanocortin subtype-4 receptor” (J Med Chem, 2004)
pEC50, pKi: −log10 of the molar value.

Columns and labels:
Melanocortin receptor 4 [1] = target: T1, Melanocortin receptor 4 (Homo sapiens, UniProt P32245); test: Binding affinity towards human melanocortin 4 receptor using [125I]NDP-alpha-MSH as a radioligand in HEK293 cells; type: cell-based
How it was run: (§1)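 Membranes from HEK293 cells stably expressing human MC1, MC3, MC4 or MC5 receptor, 0.5-5.0 µg protein, with 100 pM ¹²⁵I-NDP-α-MSH and WGA SPA beads. Buffer 25 mM HEPES pH 7.5, 10 mM CaCl₂, 0.3% BSA. Compound 30 µM to 300 pM. 10 h at room temperature, scintillation counting. Four-parameter logistic IC50 converted to Ki by Cheng-Prusoff; n = 2 or 4, ± SEM.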

Melanocortin receptor 4 [2] = target: T1, Melanocortin receptor 4; test: Agonistic potency towards human melanocortin 4 receptor, determined by 50% maximum cAMP release; type: functional
How it was run: (§2)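 HEK293 cells stably expressing human MC3 or MC4 receptor, suspended in HBSS/0.1% BSA/10 mM HEPES at 1 × 10⁶ cells/mL. Compound serial dilutions 10 µM to 0.1 nM; NDP-α-MSH control agonist 100 nM to 1 pM. 20 min at 37 °C, quenched with sodium acetate/Triton X-100. cAMP by SPA competition with ¹²⁵I-cAMP, 12 h. EC50 at 50% maximal cAMP release, n = 2, ± SEM.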

Melanocortin receptor 5 = Melanocortin receptor 5 (Homo sapiens, UniProt P33032); test: Binding affinity towards human Melanocortin 5 receptor (MC5R) using [125I]NDP-alpha-MSH as a radioligand in membranes of HEK 293 cells; type: cell membranes, HEK293; how it was run: as §1
Chain of Melanocortin receptor 5 (P33032 whole entry): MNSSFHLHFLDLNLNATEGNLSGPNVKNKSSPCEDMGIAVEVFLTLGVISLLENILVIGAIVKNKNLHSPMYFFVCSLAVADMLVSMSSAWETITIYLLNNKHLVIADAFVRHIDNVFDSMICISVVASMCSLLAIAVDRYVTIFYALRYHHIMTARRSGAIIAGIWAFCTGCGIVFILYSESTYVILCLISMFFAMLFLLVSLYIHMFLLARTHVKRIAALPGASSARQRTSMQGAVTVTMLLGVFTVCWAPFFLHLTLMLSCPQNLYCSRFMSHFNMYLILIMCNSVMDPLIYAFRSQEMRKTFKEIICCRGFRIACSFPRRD

[3] = target: Melanocyte-stimulating hormone receptor (Homo sapiens, UniProt Q01726); test: Binding affinity towards human Melanocortin 1 receptor (MC1R) using [125I]NDP-alpha-MSH as a radioligand in membranes of HEK 293 cells; type: cell membranes, HEK293; how it was run: as §1
Chain of Melanocyte-stimulating hormone receptor (Q01726 whole entry): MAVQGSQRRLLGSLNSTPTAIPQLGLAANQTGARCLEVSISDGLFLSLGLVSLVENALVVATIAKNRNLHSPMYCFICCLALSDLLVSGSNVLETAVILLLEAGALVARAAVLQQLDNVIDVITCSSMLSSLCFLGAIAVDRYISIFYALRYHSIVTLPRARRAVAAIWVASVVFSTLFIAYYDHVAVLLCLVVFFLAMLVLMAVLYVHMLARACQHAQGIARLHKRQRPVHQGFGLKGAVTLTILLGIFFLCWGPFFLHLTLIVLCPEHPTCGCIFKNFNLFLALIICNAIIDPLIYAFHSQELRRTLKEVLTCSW

Melanocortin receptor 3 [4] = target: T2, Melanocortin receptor 3 (Homo sapiens, UniProt P41968); test: Binding affinity towards human Melanocortin 3 receptor (MC3R) using [125I]NDP-alpha-MSH as a radioligand in membranes of HEK 293 cells; type: cell membranes, HEK293; how it was run: as §1
T2 sequence (P41968 whole entry): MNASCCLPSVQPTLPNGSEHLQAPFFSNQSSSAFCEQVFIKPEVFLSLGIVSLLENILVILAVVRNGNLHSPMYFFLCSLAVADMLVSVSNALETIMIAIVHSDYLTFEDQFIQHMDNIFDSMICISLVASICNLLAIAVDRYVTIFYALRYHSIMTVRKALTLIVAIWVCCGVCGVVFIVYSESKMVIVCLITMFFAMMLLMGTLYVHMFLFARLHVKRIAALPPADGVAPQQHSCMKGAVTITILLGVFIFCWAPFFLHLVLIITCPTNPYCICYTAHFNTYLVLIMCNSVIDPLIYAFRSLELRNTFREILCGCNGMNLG

Melanocortin receptor 3 [5] = target: T2, Melanocortin receptor 3; test: Agonistic potency towards human Melanocortin 3 receptor (MC3R) was determined by 50% maximum cAMP release; type: functional; how it was run: as §2
[6] = Volume distribution in fischer rats at 5 mg/kg dose, administered intravenously; type: ADME, organism-based; set-up: dose 5 mg/kg, route intravenous; details: rat, in vivo, iv, read-out: Volume distribution
How it was run: (§3)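 Fischer 344 rats, n = 3 per route: 5 mg/kg iv, or 30 mg/kg by gavage in 10% acacia. Retro-orbital blood into heparinized syringes at 0.5, 1, 2, 6 h after oral dosing and 0.083, 1, 2, 4, 6, 8, 24 h after iv dosing. Plasma stored at -70 °C and quantified by electrospray LC/MS/MS against standards by least-squares regression.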

[7] = Oral bioavailability in fischer rats at 30 mg/kg dose, administered perorally; type: ADME, organism-based; details: rat, in vivo, read-out: Bioavailabiility; how it was run: as §3
[8] = Half-life in fischer rats at 5 mg/kg dose, administered intravenously; type: ADME, organism-based; set-up: dose 5 mg/kg, route intravenous; details: rat, in vivo, iv; how it was run: as §3
[9] = Clearance in fischer rats at 5 mg/kg dose, administered intravenously; type: ADME, organism-based; set-up: dose 5 mg/kg, route intravenous; details: rat, in vivo, iv; how it was run: as §3
[10] = Tmax in fischer rats at 30 mg/kg dose, administered orally; details: rat, in vivo, po

T1 sequence (P32245 whole entry): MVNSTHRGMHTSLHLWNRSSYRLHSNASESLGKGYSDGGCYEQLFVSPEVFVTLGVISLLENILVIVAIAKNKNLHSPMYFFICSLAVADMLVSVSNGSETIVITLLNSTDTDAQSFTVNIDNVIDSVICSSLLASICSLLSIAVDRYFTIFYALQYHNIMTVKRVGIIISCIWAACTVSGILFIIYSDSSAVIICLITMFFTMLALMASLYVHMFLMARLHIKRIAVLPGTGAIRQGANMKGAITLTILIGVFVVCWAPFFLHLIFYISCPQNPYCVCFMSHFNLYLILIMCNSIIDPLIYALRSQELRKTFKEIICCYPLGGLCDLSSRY

| Structure (SMILES) | pKi (Melanocortin receptor 4 [1]) | pEC50 (Melanocortin receptor 4 [2]) | other results |
| --- | --- | --- | --- |
| CCCN(CCC)Cc1ccccc1N1CCN(C(=O)[C@@H](Cc2ccc(Cl)cc2)NC(=O)[C@H]2Cc3ccccc3CN2)CC1 | 7.46 | 8.10 | – |
| O=C(N[C@H](Cc1ccc(Cl)cc1)C(=O)N1CCN(c2ccccc2Cn2ccnc2)CC1)[C@H]1Cc2ccccc2CN1 | 6.96 | 7.85 | pKi (Melanocortin receptor 5): 6.15; pKi [3]: 5.40; pKi (Melanocortin receptor 3 [4]): 5.44; pEC50 (Melanocortin receptor 3 [5]): 5.80 |
| CN(C)CCOc1ccccc1N1CCN(C(=O)[C@@H](Cc2ccc(Cl)cc2)NC(=O)[C@H]2Cc3ccccc3CN2)CC1 | 6.64 | 7.01 | – |
| O=C(N[C@H](Cc1ccc(Cl)cc1)C(=O)N1CCN(c2ccccc2OCc2ccccc2)CC1)[C@H]1Cc2ccccc2CN1 | 6.19 | 6.82 | – |
| O=C(N[C@H](Cc1ccc(Cl)cc1)C(=O)N1CCN(c2ccccc2Oc2ccccc2)CC1)[C@H]1Cc2ccccc2CN1 | 6.19 | 6.40 | – |
| CS(=O)(=O)NCc1ccccc1N1CCN(C(=O)[C@@H](Cc2ccc(Cl)cc2)NC(=O)[C@H]2Cc3ccccc3CN2)CC1 | 6.68 | 7.32 | – |
| CC(C)Oc1ccccc1N1CCN(C(=O)[C@@H](Cc2ccc(Cl)cc2)NC(=O)[C@H]2Cc3ccccc3CN2)CC1 | 6.34 | 7.03 | – |
| CCN(CC)Cc1ccccc1N1CCN(C(=O)[C@@H](Cc2ccc(Cl)cc2)NC(=O)[C@H]2Cc3ccccc3CN2)CC1 | 7.47 | 7.85 | – |
| O=C(N[C@H](Cc1ccc(Cl)cc1)C(=O)N1CCN(c2ccccc2CN2CCCC2)CC1)[C@H]1Cc2ccccc2CN1 | 7.62 | 7.41 | – |
| Cn1ccnc1COc1ccccc1N1CCN(C(=O)[C@@H](Cc2ccc(Cl)cc2)NC(=O)[C@H]2Cc3ccccc3CN2)CC1 | 6.28 | 6.85 | – |
| O=C(N[C@H](Cc1ccc(Cl)cc1)C(=O)N1CCN(c2ccccc2CN2CCCCC2)CC1)[C@H]1Cc2ccccc2CN1 | 7.57 | 7.43 | – |
| CS(=O)(=O)Nc1ccccc1N1CCN(C(=O)[C@@H](Cc2ccc(Cl)cc2)NC(=O)[C@H]2Cc3ccccc3CN2)CC1 | 6.66 | 7.80 | Vd [6]: 4.5 L/kg; bioavailability [7]: 30%; pKi (Melanocortin receptor 5): 5.92; half-life [8]: 1.7 h; pKi [3]: 4.92; clearance [9]: 43 mL/min/kg; pKi (Melanocortin receptor 3 [4]): 5.06; Tmax [10]: 3 h; pEC50 (Melanocortin receptor 3 [5]): 5.70 |
| Cc1nccn1Cc1ccccc1N1CCN(C(=O)[C@@H](Cc2ccc(Cl)cc2)NC(=O)[C@H]2Cc3ccccc3CN2)CC1 | 6.85 | 7.68 | – |
| Cn1ccnc1Cc1ccccc1N1CCN(C(=O)[C@@H](Cc2ccc(Cl)cc2)NC(=O)[C@H]2Cc3ccccc3CN2)CC1 | 6.77 | 7.36 | – |

Further lines, with some results ahead:

| pKi (Melanocortin receptor 4 [1]) | pEC50 (Melanocortin receptor 4 [2]) | Structure (SMILES) | other results |
| --- | --- | --- | --- |
| 5.62 | 6.68 | O=C(N[C@H](Cc1ccc(Cl)cc1)C(=O)N1CCN(c2ccccc2[N+](=O)[O-])CC1)[C@H]1Cc2ccccc2CN1 | – |
| 5.72 | 6.31 | O=C(N[C@H](Cc1ccc(Cl)cc1)C(=O)N1CCN(c2ccccc2O)CC1)[C@H]1Cc2ccccc2CN1 | – |
| 5.96 | 7.36 | CN(C)c1ccccc1N1CCN(C(=O)[C@@H](Cc2ccc(Cl)cc2)NC(=O)[C@H]2Cc3ccccc3CN2)CC1 | – |
| 6.46 | 7.47 | C[C@H](O)c1ccccc1N1CCN(C(=O)[C@@H](Cc2ccc(Cl)cc2)NC(=O)[C@H]2Cc3ccccc3CN2)CC1 | – |
| 7.22 | 8.15 | CN(C)Cc1ccccc1N1CCN(C(=O)[C@@H](Cc2ccc(Cl)cc2)NC(=O)[C@H]2Cc3ccccc3CN2)CC1 | pKi (Melanocortin receptor 5): 5.85; pKi [3]: < 4.70; pKi (Melanocortin receptor 3 [4]): 5.15; pEC50 (Melanocortin receptor 3 [5]): 5.74 |
| 5.77 | 5.89 | Cc1ccccc1N1CCN(C(=O)[C@@H](Cc2ccc(Cl)cc2)NC(=O)[C@H]2Cc3ccccc3CN2)CC1 | – |
| 5.18 | 6.44 | O=C(N[C@H](Cc1ccc(Cl)cc1)C(=O)N1CCN(c2ccccc2)CC1)[C@H]1Cc2ccccc2CN1 | – |
| 5.96 | 7.15 | COc1ccccc1N1CCN(C(=O)[C@@H](Cc2ccc(Cl)cc2)NC(=O)[C@H]2Cc3ccccc3CN2)CC1 | – |
| 6.20 | 6.82 | O=C(N[C@H](Cc1ccc(Cl)cc1)C(=O)N1CCN(c2ccccc2CO)CC1)[C@H]1Cc2ccccc2CN1 | – |
| 6.14 | 6.96 | CC(C)c1ccccc1N1CCN(C(=O)[C@@H](Cc2ccc(Cl)cc2)NC(=O)[C@H]2Cc3ccccc3CN2)CC1 | – |
| 6.47 | 7.36 | C[C@@H](O)c1ccccc1N1CCN(C(=O)[C@@H](Cc2ccc(Cl)cc2)NC(=O)[C@H]2Cc3ccccc3CN2)CC1 | – |
| 5.89 | 6.84 | CCc1ccccc1N1CCN(C(=O)[C@@H](Cc2ccc(Cl)cc2)NC(=O)[C@H]2Cc3ccccc3CN2)CC1 | – |
| 5.77 | 6.70 | Nc1ccccc1N1CCN(C(=O)[C@@H](Cc2ccc(Cl)cc2)NC(=O)[C@H]2Cc3ccccc3CN2)CC1 | – |
| 6.24 | 7.40 | CCOc1ccccc1N1CCN(C(=O)[C@@H](Cc2ccc(Cl)cc2)NC(=O)[C@H]2Cc3ccccc3CN2)CC1 | – |
